Experimental findings from ChEMBL document CHEMBL1144220, “Screening helix-threading peptides for RNA binding using a thiazole orange displacement assay” (Bioorg Med Chem, 2008) are described below.

Assay [1] is described as follows: Displacement of thiazole orange from RNA A by fluorescent intercalator displacement assay. The method, boiled down: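 Pre-formed complex of RNA A (100 nM) with thiazole orange (50 nM), in 50 mM Bis-Tris·HCl pH 7.0, 100 mM NaCl, 10 mM MgCl2, 15 min. Added to a peptide titration and held ~15 min at 25 °C. Fluorescence read at ex 485 / em 535 nm, minus dye-only background. […] Three independent runs, mean ± SD.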

Assay [2] relates to RNA A (synthetic). The experiment in a line: Binding affinity to RNA A by quantitative ribonuclease V1 footprinting assay.

Square brackets hold non-standard residues; d marks the D form. Peptide text beside a SMILES is read from it. * marks the point of attachment. X1 = C=CCc1ccc(-c2cc(Nc3ccc(CN)cc3)c3cccc(C(=O)*)c3n2)cc1; X2 = C=CCc1ccc(-c2cc(Nc3ccccc3)c3cccc(C(=O)*)c3n2)cc1; AllylGly = C=CC[C@H](N)C(=O)O; Dap = NC[C@H](N)C(=O)O

What is called Kd is the equilibrium constant for the complex coming apart. A low value points to higher affinity.

In assay [1], `NC[C@@H]1O[C@H](O[C@H]2[C@@H](O)[C@H](O[C@H]3[C@@H](O)[C@H](N)C[C@H](N)[C@H]3O[C@H]3O[C@H](CN)[C@@H](O)[C@H](O)[C@H]3N)O[C@@H]2CO)[C@H](N)[C@@H](O)[C@@H]1O` came in with a Kd above 60 µM.

As for `C=CCc1ccc(-c2cc(Nc3ccccc3)c3cccc(C(=O)N[C@@H](CCCNC(=N)N)C(=O)N[C@@H](CC(N)=O)C(=O)N[C@@H](CC(N)=O)C(=O)N[C@@H](CC=C)C(N)=O)c3n2)cc1` (X2-RNN[AllylGly]-NH2), binding in assay [1] was put at a Kd of 14.2 µM.

As for `N=C(N)NCCC[C@@H]1NC(=O)c2cccc3c(Nc4ccccc4)cc(nc23)-c2ccc(cc2)C/C=C/C[C@@H](C(N)=O)NC(=O)[C@@H](CC(N)=O)NC(=O)[C@@H](CC(N)=O)NC1=O`, the Kd in assay [1] was found to be 13.4 µM. The Kd values of the last two molecules are within 1.5-fold of each other.

Consider `C=CCc1ccc(-c2cc(Nc3ccccc3)c3cccc(C(=O)N[C@@H](CCCNC(=N)N)C(=O)N[C@H](CC(C)C)C(=O)N[C@H](CC(C)C)C(=O)N[C@@H](CC=C)C(N)=O)c3n2)cc1`, for which, in assay [1], the Kd is above 30 µM.

On to `NCCCC[C@@H]1NC(=O)[C@H](CN)NC(=O)c2cccc3c(Nc4ccc(CN)cc4)cc(nc23)-c2ccc(cc2)C/C=C/C[C@@H](C(N)=O)NC(=O)CNC1=O`, for which the dissociation constant (Kd) in assay [1] came out at 0.22 µM. This molecule also came in with a Binding affinity in assay [2] of 0.05 µM.

In turn, `N=C(N)NCCC[C@@H]1NC(=O)c2cccc3c(Nc4ccccc4)cc(nc23)-c2ccc(cc2)C/C=C/C[C@@H](C(N)=O)NC(=O)CNC1=O` showed a Kd in assay [1] of 3.9 µM. In other words, the single-digit micromolar range.

`C=CCc1ccc(-c2cc(Nc3ccccc3)c3cccc(C(=O)N[C@@H](CCCNC(=N)N)C(=O)N[C@@H](CC(C)C)C(=O)N[C@@H](CC(C)C)C(=O)N[C@@H](CC=C)C(N)=O)c3n2)cc1` showed a Kd in assay [1] above 30 µM.

Take `C=CCc1ccc(-c2cc(Nc3ccc(CN)cc3)c3cccc(C(=O)N[C@@H](CN)C(=O)N[C@@H](CCCCN)C(=O)NCC(=O)N[C@@H](CC=C)C(N)=O)c3n2)cc1` (X1-[Dap]KG[AllylGly]-NH2): binding in assay [1] was put at a Kd of 0.71 µM. This molecule also showed a Binding affinity in assay [2] of 0.33 µM.

In assay [1], `CC(C)C[C@H]1NC(=O)[C@H](CCCNC(=N)N)NC(=O)c2cccc3c(Nc4ccccc4)cc(nc23)-c2ccc(cc2)C/C=C/C[C@@H](C(N)=O)NC(=O)[C@@H](CC(C)C)NC1=O` showed a Kd of 10.1 µM. This counts as double-digit micromolar.

As to `NC[C@H]1O[C@H](O[C@H]2[C@H](O)[C@@H](O[C@H]3O[C@H](CO)[C@@H](O)[C@H](N)[C@H]3O)[C@H](N)C[C@@H]2N)[C@H](O)[C@@H](O)[C@@H]1O` [KANAMYCIN], in assay [1], the Kd was above 100 µM.

`N=C(N)NCCC[C@@H]1NC(=O)c2cccc3c(Nc4ccccc4)cc(nc23)-c2ccc(cc2)C/C=C/C[C@@H](C(N)=O)NC(=O)CNC(=O)[C@H](CCCCN)NC1=O` returned a Kd in assay [1] of 0.35 µM.

In assay [1], `NCCCC[C@H]1NC(=O)CNC(=O)[C@H](CN)NC(=O)c2cccc3c(Nc4ccc(CN)cc4)cc(nc23)-c2ccc(cc2)C/C=C/C[C@@H](C(N)=O)NC1=O` yielded an Activity of 96% and a Kd of 0.6 µM. The same molecule gave a Binding affinity in assay [2] of 0.27 µM.

Take `CC(C)C[C@@H]1NC(=O)[C@H](CCCNC(=N)N)NC(=O)c2cccc3c(Nc4ccccc4)cc(nc23)-c2ccc(cc2)C/C=C/C[C@@H](C(N)=O)NC(=O)[C@H](CC(N)=O)NC1=O`: the Kd in assay [1] was 6.2 µM.

For the molecule `NCCCC[C@H]1NC(=O)[C@H](Cc2ccccc2)NC(=O)[C@H](CN)NC(=O)c2cccc3c(Nc4ccc(CN)cc4)cc(nc23)-c2ccc(cc2)C/C=C/C[C@@H](C(N)=O)NC1=O`, in assay [1], binding was characterised by a dissociation constant (Kd) of 2.7 µM. Moreover, in assay [2], the Binding affinity was found to be 2.3 µM.

On to `CC(C)C[C@@H]1NC(=O)[C@H](CC(N)=O)NC(=O)[C@H](CCCNC(=N)N)NC(=O)c2cccc3c(Nc4ccccc4)cc(nc23)-c2ccc(cc2)C/C=C/C[C@@H](C(N)=O)NC1=O`, for which, in assay [1], the Kd was found to be 18.9 µM.

In the case of `CC(C)[C@H](NC(=O)[C@H](CO)NC(=O)CCCN)C(=O)NCc1ccc(Nc2ccnc3c(C(=O)N[C@@H](CCCNC(=N)N)C(N)=O)cccc23)cc1`, in assay [1], the Kd was found to be 13.2 µM. In addition, the Binding affinity in assay [2] amounted to 3.3 µM.

Molecule `N=C(N)NCCC[C@@H]1NC(=O)c2cccc3c(Nc4ccccc4)cc(nc23)-c2ccc(cc2)C/C=C/C[C@@H](C(N)=O)NC(=O)[C@H](CC(N)=O)NC(=O)[C@H](CC(N)=O)NC1=O` gave a Kd in assay [1] of 1.4 µM.

Molecule `N=C(N)NCCC[C@@H]1NC(=O)c2cccc3c(Nc4ccccc4)cc(nc23)-c2ccc(cc2)C/C=C/C[C@@H](C(N)=O)NC1=O` came in with a Kd in assay [1] of 3.6 µM.

`NCCCC[C@H]1NC(=O)[C@@H](Cc2ccccc2)NC(=O)[C@H](CN)NC(=O)c2cccc3c(Nc4ccc(CN)cc4)cc(nc23)-c2ccc(cc2)C/C=C/C[C@@H](C(N)=O)NC1=O`: the Kd in assay [1] came to 4.4 µM. In assay [2], this molecule came in with a Binding affinity of 8.6 µM.

Turning to `CC(C)C[C@@H]1NC(=O)[C@H](CC(C)C)NC(=O)[C@H](CCCNC(=N)N)NC(=O)c2cccc3c(Nc4ccccc4)cc(nc23)-c2ccc(cc2)C/C=C/C[C@@H](C(N)=O)NC1=O`, in assay [1], the Kd is above 30 µM.
